The text below walks through data of ChEMBL document CHEMBL1136473, “6-(2-adamantan-2-ylidene-hydroxybenzoxazole)-O-sulfamate: a potent non-steroidal irreversible inhibitor of human steroid sulfatase” (Bioorg Med Chem Lett, 2003).

For assay [1], the target named is T1, Estrogen receptor (Homo sapiens, UniProt P03372).
T1 sequence (P03372 whole entry): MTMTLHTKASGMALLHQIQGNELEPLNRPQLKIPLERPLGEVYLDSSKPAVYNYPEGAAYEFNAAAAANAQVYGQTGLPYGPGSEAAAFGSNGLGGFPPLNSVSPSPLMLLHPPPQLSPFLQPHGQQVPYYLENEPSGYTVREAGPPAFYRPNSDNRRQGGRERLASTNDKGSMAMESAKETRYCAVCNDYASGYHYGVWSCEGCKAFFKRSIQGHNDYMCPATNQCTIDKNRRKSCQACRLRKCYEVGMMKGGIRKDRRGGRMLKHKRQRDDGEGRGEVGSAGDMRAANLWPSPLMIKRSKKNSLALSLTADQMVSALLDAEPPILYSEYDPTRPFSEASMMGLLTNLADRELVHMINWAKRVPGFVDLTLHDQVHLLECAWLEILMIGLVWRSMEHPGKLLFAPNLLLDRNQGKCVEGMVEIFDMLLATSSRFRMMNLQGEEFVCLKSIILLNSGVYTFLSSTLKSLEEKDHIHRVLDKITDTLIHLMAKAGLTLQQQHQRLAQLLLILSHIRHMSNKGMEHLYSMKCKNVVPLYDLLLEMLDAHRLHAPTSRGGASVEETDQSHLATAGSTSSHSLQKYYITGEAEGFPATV
Kind of assay: Affinity for human estrogen receptor alpha.

Assay [2] concerns the target Estrogen receptor beta (Homo sapiens, UniProt Q92731). The assay is described as follows: Affinity for human estrogen receptor beta.
The target of assay [3] is T2, Steryl-sulfatase (Homo sapiens) (UniProt P08842).
T2 sequence (whole entry): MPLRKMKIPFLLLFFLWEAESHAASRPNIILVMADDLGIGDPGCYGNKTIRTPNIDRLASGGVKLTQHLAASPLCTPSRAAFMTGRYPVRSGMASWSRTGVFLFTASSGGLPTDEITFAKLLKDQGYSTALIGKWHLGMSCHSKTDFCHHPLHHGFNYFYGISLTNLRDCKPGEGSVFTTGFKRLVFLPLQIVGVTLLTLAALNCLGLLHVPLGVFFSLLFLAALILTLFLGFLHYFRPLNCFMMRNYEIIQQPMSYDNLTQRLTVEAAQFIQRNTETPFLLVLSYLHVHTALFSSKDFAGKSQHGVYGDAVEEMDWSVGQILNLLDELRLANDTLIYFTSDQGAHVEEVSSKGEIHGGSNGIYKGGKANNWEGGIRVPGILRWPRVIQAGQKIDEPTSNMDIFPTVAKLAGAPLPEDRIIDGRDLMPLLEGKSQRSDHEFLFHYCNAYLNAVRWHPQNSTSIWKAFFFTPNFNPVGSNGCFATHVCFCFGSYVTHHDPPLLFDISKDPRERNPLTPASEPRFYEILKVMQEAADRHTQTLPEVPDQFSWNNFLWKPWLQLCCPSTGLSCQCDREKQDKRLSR
The assay is described as follows: Rate constant of inactivation against human steroid sulfatase. Put shortly:
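Purified human steroid sulfatase incubated with a range of inhibitor concentrations. Residual enzyme activity measured over time to follow inactivation kinetics, giving Ki and kinact.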

The target of assay [4] is T3, Steryl-sulfatase (Homo sapiens, UniProt P08842).
T3 sequence (P08842 whole entry): T2 sequence (whole entry)
The assay is described as follows: Inhibitory activity against human steroid sulfatase expressing in CHO cells. Format: cell-based.

Assay [5] concerns the target Arylsulfatase B (Homo sapiens) (UniProt P15848). The assay is described as follows: Inhibitory activity against human aryl sulfatase B (ASB) isolated from human placenta at a concentration up to 10 uM. Summed up: (§1)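 Arylsulfatases A and B purified from human placenta and assayed with inhibitor present at up to 10 μM. Time dependence of inhibition examined.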
Assay [6] deals with T3, Steryl-sulfatase. The assay is described as follows: Inhibitory constant against purified human steroid sulfatase.
Assay [7] addresses T3, Steryl-sulfatase. Kind of assay: Inhibition of human STS in keratinocytes. Format: cell-based.
The target of assay [8] is T3, Steryl-sulfatase. Kind of assay: Inhibitory activity against human steroid sulfatase in fibroblasts.
Assay [9] has as its target T3, Steryl-sulfatase. Kind of assay: Inhibitory activity against STS in human MCF-7 breast cancer cells. Format: cell-based. The following applies: mcf7. Summed up:
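Intact MCF-7 breast cancer cells; STS-dependent cleavage of estrone sulfate substrate measured to derive IC50.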

In assay [10] the target is T4, Arylsulfatase A (Homo sapiens) (UniProt P15289).
T4 sequence (whole entry): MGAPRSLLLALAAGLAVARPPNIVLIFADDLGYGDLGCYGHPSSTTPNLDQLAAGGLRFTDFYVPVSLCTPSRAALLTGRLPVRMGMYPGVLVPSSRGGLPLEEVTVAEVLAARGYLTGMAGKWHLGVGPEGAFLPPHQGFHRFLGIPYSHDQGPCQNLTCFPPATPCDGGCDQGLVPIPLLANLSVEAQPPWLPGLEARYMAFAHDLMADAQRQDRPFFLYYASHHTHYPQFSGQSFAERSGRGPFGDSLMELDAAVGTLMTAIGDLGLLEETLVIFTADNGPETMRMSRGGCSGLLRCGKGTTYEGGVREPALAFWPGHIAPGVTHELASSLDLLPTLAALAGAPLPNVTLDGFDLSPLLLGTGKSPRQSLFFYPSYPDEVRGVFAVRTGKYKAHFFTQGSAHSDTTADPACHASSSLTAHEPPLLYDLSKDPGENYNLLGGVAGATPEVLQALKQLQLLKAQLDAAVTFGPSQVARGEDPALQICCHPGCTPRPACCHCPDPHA
Kind of assay: Inhibitory activity against human Arylsulfatase A (ASA) isolated from human placenta; IA=Inactive. Put shortly: as §1

SMILES strings stand for the structures. The source made the active and inactive calls. No cut-off for these calls is given here.

By EC50 is commonly meant the midpoint of the concentration-response curve. Read a low EC50 as a more potent agent. By IC50 is commonly meant the concentration that inhibits the measured activity by half. High values mean a need for much substance, low ones inhibition by little substance. The inhibition is the change of the read-out against control, counted positive when it falls. Higher therefore signals a response far below the control. By Ki is commonly meant the dissociation constant of the complex between target and ligand, obtained from inhibition or displacement.

Sequence of Estrogen receptor beta (Q92731 whole entry): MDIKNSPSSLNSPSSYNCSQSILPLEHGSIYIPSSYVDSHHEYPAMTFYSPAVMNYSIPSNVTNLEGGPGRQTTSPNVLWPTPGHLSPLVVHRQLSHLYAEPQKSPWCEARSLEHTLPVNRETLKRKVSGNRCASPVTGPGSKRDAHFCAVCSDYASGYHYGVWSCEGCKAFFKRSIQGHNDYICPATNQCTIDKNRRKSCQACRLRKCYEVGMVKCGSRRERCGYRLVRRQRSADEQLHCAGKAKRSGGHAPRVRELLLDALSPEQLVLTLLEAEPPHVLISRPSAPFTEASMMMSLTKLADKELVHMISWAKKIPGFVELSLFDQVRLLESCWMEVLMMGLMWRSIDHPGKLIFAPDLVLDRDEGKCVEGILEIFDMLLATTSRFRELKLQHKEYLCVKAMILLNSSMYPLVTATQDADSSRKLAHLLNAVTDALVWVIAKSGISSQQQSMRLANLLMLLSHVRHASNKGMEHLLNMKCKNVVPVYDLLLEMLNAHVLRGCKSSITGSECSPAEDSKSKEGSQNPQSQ
Sequence of Arylsulfatase B (Homo sapiens) (P15848 whole entry): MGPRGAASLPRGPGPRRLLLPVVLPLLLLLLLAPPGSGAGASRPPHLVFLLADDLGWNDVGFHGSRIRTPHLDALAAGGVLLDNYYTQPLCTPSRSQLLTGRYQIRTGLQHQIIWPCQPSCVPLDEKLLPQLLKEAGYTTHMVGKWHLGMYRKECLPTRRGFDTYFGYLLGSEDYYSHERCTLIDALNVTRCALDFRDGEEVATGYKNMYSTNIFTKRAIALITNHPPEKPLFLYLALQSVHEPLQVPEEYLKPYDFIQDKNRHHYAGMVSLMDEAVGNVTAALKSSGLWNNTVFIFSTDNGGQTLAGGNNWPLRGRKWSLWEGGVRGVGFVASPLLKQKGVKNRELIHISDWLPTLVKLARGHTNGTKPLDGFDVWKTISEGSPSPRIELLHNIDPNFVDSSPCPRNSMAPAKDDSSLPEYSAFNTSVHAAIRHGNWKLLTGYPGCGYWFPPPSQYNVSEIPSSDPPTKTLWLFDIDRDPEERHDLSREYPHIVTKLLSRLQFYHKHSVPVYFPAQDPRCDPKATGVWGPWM

`NS(=O)(=O)Oc1ccc2nc(C=C3C4CC5CC(C4)CC3C5)oc2c1`: the EC50 in [1] and in [2] was more than 100000 nM each time. Moreover, the K inact in assay [3] came out at 0.097 U s-1. Besides, the IC50 in [4] came out at 31.8 nM; in [7], 0.77 nM; in assay [8], 0.75 nM; in assay [9] it was 2.3 nM. The inhibition in assay [5] turned out to be 25%. For the same compound, affinity in assay [6] was put at a Ki of 6000 nM. Moreover, in assay [10], the result was inactive.

On to `C[C@]12CC[C@@H]3c4ccc(OS(N)(=O)=O)cc4CCC3[C@@H]1CCC2=O` (single isomer, unassigned) [EMATE], for which the figures for the 50% effective concentration (EC50) in assay [1] and in assay [2] were 2600 nM and 3700 nM, respectively. This compound yielded a K inact in assay [3] of 0.009 U s-1. The compound further yielded a Ki in [6] of 470 nM.
